# Screening results: PubChem, Broad Institute
# The list is not random: actives were taken first. Their share in the collection is about 3.5%.
# DENV2 CPE rescue – inhibitors of DENV2 cytopathic effect; AID 651640; CPE inhibition, % at 9.99 µM; DENV2-infected cells, cytopathic effect rescue, plate reader; actives 1.7% (n = 350,000); in the data active = CPE inhibition above about 20%, passing the limit was not always enough; inconclusive = no clear call, values can overlap the other calls; tested in BHK-21 cells;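 also: 0% = median of neutral control wells and 100% = median of positive control wells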
# FN deposition inh – fibronectin deposition inhibition; inhibition, % at 12.6 µM; AID 743247; actives 0.086% (n = 350,000); AH1F fibroblasts, Alexa488-fibronectin deposition fluorescence, overnight;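 active = mean inhibition across replicates of 30% or more, regardless of how many single replicates reach that level; inconclusive = mean under 30% yet at least half of replicates reach 30%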;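 also: positive control wells lacked labelled fibronectin entirely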
#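 Test system: AH1F fibroblast monolayer depositing Alexa488-labelled fibronectin into matrix. Input: 10000 cells per well. Technique: fluorescence, ex 485 nm, em 525 nm. Buffer or medium: DMEM plus 2% serum, read in PBS. Timing: 1 h cell adhesion before compound, then overnight fibronectin incubation. Compound: single dose, pinned. Read-out basis: inhibition from reduced deposited-fibronectin fluorescence.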
# PglD DTNB – inhibitors of Campylobacter jejuni PglD acetyltransferase | purified PglD enzyme, DTNB colorimetric CoA detection | inhibition, % at 12.5 µM | actives 0.098% (n = 360,000) | AID 602405; in the data active = inhibition above about 16%, passing the limit was not always enough; inconclusive = no clear call, values can overlap the other calls
# PGC1a acetyl inh – modulators of PGC1a acetylation; U2OS PGC1a acetylation, AlphaScreen anti-acetyl-lysine; with virally co-expressed GCN5 acetyltransferase; inhibition, % at 15.6 µM; actives 0.17% (n = 350,000); AID 651687;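 active = every replicate shows inhibition of at least 40%; inconclusive = mean inhibition at least 40% but some replicate below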;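 also: 0% = neutral control wells and 100% = positive control wells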
# rRNA inh HTS – inhibits bacterial ribosomal RNA function over humanized ribosomes; actives 1.6% (n = 350,000); GFP signal change (wild-type ribosome), % (no concentration beside the values); E. coli WT GFP vs humanized-ribosome RFP mutants, fluorescence, 24 h; hits give low values; DMSO median 0, no signal -100; AID 720706;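 active = significant combined selectivity score with lowered wild-type GFP, culture density cut under 30%, mutant RFP and density less affected; inactive = any of these conditions unmet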
# HIV Env fusion – inhibitors of HIV Env-mediated cell fusion; HeLa-JRFL Env/CEM21 cell fusion, luciferase; inhibition, % at 12.3 µM; actives 1.1% (n = 360,000); AID 651610;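 active = mean replicate inhibition score of at least 50 and every replicate individually at or above 50; inconclusive = only one of the two criteria met; inactive = mean below 50 and not all replicates reaching 50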;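 also: 0% = plate neutral controls and 100% = maraviroc near 300 nM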
# * hit, by the source's call; ? = inconclusive; · = no result given; ! = not confirmed by another sample; [ ] = remark or other dose.
SMILES,DENV2 CPE rescue,FN deposition inh,PglD DTNB,PGC1a acetyl inh,rRNA inh HTS,HIV Env fusion
C[C@@H]1CCCCO[C@@H](CN(C)S(=O)(=O)c2ccccc2)[C@@H](C)CN([C@H](C)CO)C(=O)c2cc(NC(=O)NC3CCCCC3)ccc2O1,0,1,-2,2,2,23[16.7 µM]
CCOc1ccc(CN(C)C(=O)CCc2ccc(S(=O)(=O)N3CCCCCC3)cc2)cc1,0,-2,-2,3,-34,65*
Cc1noc(C)c1NC(=O)N(C)C[C@@H]1Oc2ncc(/C=C/c3ccccc3)cc2C(=O)N([C@H](C)CO)C[C@@H]1C,-7,·,2,31,3,-10[16.7 µM]
CC1CN(C(=O)c2cc3c(=O)n4ccccc4nc3n2C)CC(C)O1 (stereo not drawn),0,36*,3,·,3,2
C[C@@H]1CCCCO[C@@H](CN(C)C(=O)CCCN(C)C)[C@H](C)CN([C@H](C)CO)C(=O)c2cc(NC(=O)Nc3ccccc3)ccc2O1,-1,-2,-5,6,0,-3[16.7 µM]
CCCNC(=O)C[C@H]1CC[C@@H]2[C@@H](COc3ccc(NS(=O)(=O)CC)cc3C(=O)N2C)O1,3,-8,2,3,3,-11[16.7 µM]
CCCc1nc(SCC(=O)N2CCc3ccccc3C2)c2ccccc2n1,1,·,-1,7,-27*,·
C[C@@H]1CN([C@@H](C)CO)C(=O)CCCn2nncc2CO[C@@H]1CN(C)CC1CCCCC1,59*,7,3,5,1,·
Cc1ccc(NC(=O)c2ccc(CN3CCc4ccccc4C3)cc2)cc1,·,·,-16,17,·,93*
CCCN1C[C@@H](C)[C@@H](OC)CN(C)C(=O)c2cc(NS(=O)(=O)c3ccccc3)ccc2OC[C@H]1C,-3,-11,6,2,3,6[16.7 µM]
O=C(Cc1csc(NC(=O)Nc2ccc(Cl)cc2)n1)NCc1cccnc1,15,1,-2,·,-32*,1
O=C(Cn1c(=O)n(Cc2ccco2)c(=O)c2ccccc21)Nc1cccc(Cl)c1,0,-9,0,-3,-15,95*
CC(C)NC(=O)Nc1ccc2c(c1)C(=O)N([C@@H](C)CO)C[C@@H](C)[C@H](CN(C)C(=O)Nc1ccccc1)OCCCC[C@@H](C)O2,·,-3,·,-6,0,-3[16.7 µM]
CCCC(=O)N1CCC2(CC1)CN(C(=O)Nc1c(C)noc1C)[C@H](CO)c1c2c2ccc(OC)cc2n1C,-9,·,·,3,3,·
CNC[C@H]1Oc2ccc(NS(=O)(=O)c3cccs3)cc2C(=O)N([C@@H](C)CO)C[C@@H]1C,2,3,1,-7,2,·
C[C@@H]1CN([C@H](C)CO)C(=O)c2cccc(NC(=O)C3CCOCC3)c2O[C@H]1CN(C)Cc1ccc(C(F)(F)F)cc1,?,·,3,0,-2,·
CCC(=O)N1C[C@@H](C)[C@@H](OC)CN(C)C(=O)c2cc(NC(=O)c3ccccc3)ccc2OC[C@H]1C,0,7,-4,1,-2,·
CC(=O)N1c2c(cc(Br)cc2S(=O)(=O)N2CCOCC2)CC1C (stereo not drawn),·,-9,-2,10,·,23
CCCCOCC1CN(CCCC)S(=O)(=O)c2c(Oc3ccc(C)cc3)cccc2O1 (stereo not drawn),6,-1,·,·,-3,65*
COc1ccc2c(c1)CCc1c(C(=O)Nc3ccc(OC)c(OC)c3)noc1-2,·,4,·,·,·,-33
CC(C)NC(=O)Nc1cccc2c1O[C@H](CN(C)C)[C@H](C)CN([C@H](C)CO)C2=O,·,·,0,7,4,6[16.7 µM]
CN1c2ccc(-c3ccccc3)cc2[C@@H]2[C@@H](CCN2C(=O)CN2CCOCC2)[C@@H]1CO,?,30*,2,-8,2,·
CCCNC(=O)C[C@@H]1C[C@H]2c3cc(NC(=O)C4CCC4)ccc3O[C@H]2[C@H](CO)O1,11,-1,2,-4,0,·
Cc1ccc(SC2=C[C@@]3(O)CC[C@@H](O)[C@@](Sc4ccc(C)cc4)(C2=O)[C@H]3O)cc1,?,-3,·,·,-25*,-8
